In experiment [1] the test system is L1210. The experiment can be described thus: Concentration that causes a mitotic index (number of cells in mitosis divided by total cells) of 0.5 for cultured lymphoid leukemia L1210 cells during an exposure period of 12 h. The class given is functional, Mus musculus. In outline: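 Mouse lymphoid leukemia L1210 cells in culture, exposed to agent for 12 h. Mitotic index is cells in mitosis over total cells. Value is the nanomolar concentration giving an index of 0.5.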

The subject of experiment [2] is Mus musculus. Nature of the experiment: Compound was evaluated in vivo for antileukemic activity by calculating Percent increase in life span at dose of 30 mg/kg. The class given is functional. In outline: (§1)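 NCI protocols. CD2F1 mice were implanted ip with 10⁶ lymphocytic leukemia P388 cells 24 h before treatment. Drug was given ip daily on days 1–5, or as a single day-1 dose where footnoted. The read-out was percent increase in lifespan.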

In experiment [3] the test system is L1210. The experiment can be described thus: Concentration that inhibits proliferation of cultured lymphoid leukemia L1210 cells to 50% control growth during 48 h. The class given is functional, cell-based. As to conditions: Mus musculus, L1210, 48 h. In short, it runs like this: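 L1210 lymphoid leukemia cells in culture, exposed to agent for 48 h. Proliferation is measured against untreated control growth. Value is the nanomolar concentration holding growth to 50% of control.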

Experiment [4] concerns Mus musculus. The experiment can be described thus: Compound was evaluated in vivo for antileukemic activity by calculating Percent increase in life span at dose of 75 mg/kg. The class given is functional. In outline:
as §1

In experiment [5] the test system is Mus musculus. Nature of the experiment: Compound was evaluated in vivo for antileukemic activity by calculating Percent increase in life span at dose of 24 mg/kg. The class given is functional. In short, it runs like this:
as §1

Experiment [6] relates to Mus musculus. Nature of the experiment: Compound was evaluated in vivo for antileukemic activity by calculating Percent increase in life span at dose of 8 mg/kg. The class given is functional. In short, it runs like this: as §1
Experiment [7] relates to Mus musculus. Nature of the experiment: Compound was evaluated in vivo for antileukemic activity by calculating Percent increase in life span at dose of 200 mg/kg. The class given is functional. In short, it runs like this: as §1
For experiment [8], the system named is Mus musculus. The experiment can be described thus: Compound was evaluated in vivo for antileukemic activity by calculating Percent increase in life span at dose of 70 mg/kg. The class given is functional. In short, it runs like this:
as §1

In experiment [9] the test system is Mus musculus. Nature of the experiment: Compound was evaluated in vivo for antileukemic activity by calculating Percent increase in life span at dose of 1 mg/kg. The class given is functional. In short, it runs like this:
as §1

For experiment [10], the system named is Mus musculus. Nature of the experiment: Compound was evaluated in vivo for antileukemic activity by calculating Percent increase in life span at dose of 0.5 mg/kg. The class given is functional. In short, it runs like this: as §1
For experiment [11], the system named is Mus musculus. The experiment can be described thus: Compound was evaluated in vivo for antileukemic activity by calculating Percent increase in life span at dose of 2 mg/kg. The class given is functional. In short, it runs like this:
as §1

Usually ILS stands for how much longer treated animals lived than controls. As a reminder, the IC50 is the concentration at which inhibition is half-maximal. High values mean lower potency, low ones higher potency.

Compound `CCOC(=O)Nc1cc2c(c(N)n1)N=C(c1ccccc1)[C@@H](C)N2` yielded an MI0.5 in the experiment with L1210 [1] of 27 nM. Besides, the ILS at 30 mg/kg in the experiment with Mus musculus [2] was 88%.
For the compound `CCOC(=O)Nc1cc2c(c(O)n1)N=C(c1ccccc1)C(C)N2` (stereo not given), in the experiment with L1210 [1], the MI0.5 is reported as 1800 nM. For the same compound, inhibition in the experiment on L1210 [3] was half-maximal at 4.4 µM (IC50).
`CCOC(=O)Nc1cc(N)c2c(n1)NC(C)C(c1ccccc1)=N2` (stereo not given) returned an MI0.5 in the experiment with L1210 [1] of 6700 nM. The ILS at 75 mg/kg in the experiment on Mus musculus [4] is 0%. In the experiment on L1210 [3], the IC50 was 3.9 µM.
On to `CCOC(=O)Nc1cc2c(cn1)N=C(c1ccccc1)C(C)N2` (stereo not given), for which the ILS at 24 mg/kg with Mus musculus [5] was 90%. In the experiment on L1210 [1], this compound yielded an MI0.5 of 21 nM. In the experiment on L1210 [3], this compound registered an IC50 of 0.017 µM.
Consider `CCOC(=O)Nc1cc2c(c(N)n1)N=C(c1ccccc1)CCN2`, for which the ILS at 8 mg/kg in the experiment with Mus musculus [6] is 35%. In addition, the IC50 with L1210 [3] was 0.0037 µM.
In the case of `COC(=O)Nc1nc(N)c2c(n1)NC(C)C(c1ccccc1)=N2` (stereo not given), in the experiment on L1210 [1], the MI0.5 is listed as 3000 nM. Also, the ILS at 200 mg/kg with Mus musculus [7] was 0%. Also, half-maximal inhibition with L1210 [3] (IC50) was put at 1.7 µM.
Turning to `CCOC(=O)Nc1cc2c(cn1)NC(c1ccccc1)C(C)N2` (stereo not given), the MI0.5 with L1210 [1] worked out at 161 nM. Further, the ILS at 70 mg/kg in the experiment on Mus musculus [8] was 65%. Also, the midpoint of inhibition in the experiment on L1210 [3], the IC50, lay at 0.081 µM.
In turn, `CCOC(=O)Nc1cc2c(c(N)n1)N=C(c1ccccc1)C(C)N2` (racemic) registered an MI0.5 in the experiment on L1210 [1] of 0.58 nM. The ILS at 1 mg/kg in the experiment with Mus musculus [9] is 71%.
Regarding `COc1cc2c(c(OC)c1OC)-c1ccc(OC)c(=O)cc1[C@@H](NC(C)=O)CC2` [COLCHICINE], in the experiment with L1210 [1], the MI0.5 amounted to 21 nM.
For `CCOC(=O)Nc1cc2c(c(N)n1)N=C(c1ccccc1)[C@H](C)N2` [MIVOBULIN], the ILS at 0.5 mg/kg with Mus musculus [10] is 64%. The compound further returned an MI0.5 in the experiment with L1210 [1] of 0.14 nM.
Consider `CC[C@]1(O)C[C@H]2CN(CCc3c([nH]c4ccccc34)[C@@](C(=O)OC)(c3cc4c(cc3OC)N(C=O)[C@H]3[C@@](O)(C(=O)OC)[C@H](OC(C)=O)[C@]5(CC)C=CCN6CC[C@]43[C@@H]65)C2)C1` [VINCRISTINE], for which the ILS at 2 mg/kg in the experiment with Mus musculus [11] is 85%. In addition, the MI0.5 in the experiment with L1210 [1] stood at 11 nM.
